What all share (format): functional
One test has as its system K562. The test is described as follows: In vitro inhibitory activity against leukemia K-562 cancer cell line. To be noted: Homo sapiens. An outline of the steps:
(§1)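 Tested in the National Cancer Institute's in vitro disease-oriented tumor cell line screen. Dose-response curves were recorded for each cell line, and values are reported as log GI50, the compound concentration that inhibits cell growth by 50%.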

Test [1] in a line: In vitro inhibitory activity against small cell lung DMS 114 cancer cell line. To be noted: Homo sapiens, Cancer cell lines. Summed up:
as §1

In the next test the test system is UACC-62. The test is described as follows: In vitro inhibitory activity against melanoma UACC-62 cancer cell line. To be noted: Homo sapiens. An outline of the steps:
as §1

Test [2] is described as follows: In vitro inhibitory activity against small cell lung DMS 273 cancer cell line. To be noted: Homo sapiens, Cancer cell lines. Summed up: as §1
The subject of another test is HL-60. Nature of the test: In vitro inhibitory activity against leukemia HL-60(TB) cancer cell line. To be noted: Homo sapiens. Summed up:
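Tested in the NCI in vitro disease-oriented human tumour cell line screen. Growth inhibition was read from dose-response curves and reported as log GI50, the compound concentration that inhibits cell growth by 50%.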

The test system of the next test is Malme-3M. The test is described as follows: In vitro inhibitory activity against melanoma MALME-3M cancer cell line. The following applies: Homo sapiens. An outline of the steps:
as §1

For the next test, the system named is SF-539. The test is described as follows: In vitro inhibitory activity against CNS SF-539 cancer cell line. To be noted: Homo sapiens. An outline of the steps:
as §1

The next test has as its system NCI-H522. The test is described as follows: In vitro inhibitory activity against non small lung […]H522 cancer cell line. To be noted: Homo sapiens. An outline of the steps: as §1
The test system of a further test is COLO 205. Nature of the test: In vitro inhibitory activity against colon COLO-205 cancer cell line. The following applies: Homo sapiens. An outline of the steps:
as §1

Another test relates to RXF 393. The test is described as follows: In vitro inhibitory activity against renal RXF-393 cancer cell line. To be noted: Homo sapiens. Summed up: as §1
The next test deals with HCT-116. Nature of the test: In vitro inhibitory activity against colon HCT116 cancer cell line. To be noted: Homo sapiens. Summed up:
as §1

The next test has as its system HOP-92. The test is described as follows: In vitro inhibitory activity against non small lung HOP-92 cancer cell line. The following applies: Homo sapiens. Summed up:
as §1

Another test deals with IGROV-1. The test is described as follows: In vitro inhibitory activity against ovarain IGROV1 cancer cell line. To be noted: Homo sapiens. Summed up: as §1
The next test relates to OVCAR-3. The test is described as follows: In vitro inhibitory activity against ovarain OVCAR-3 cancer cell line. To be noted: Homo sapiens. Summed up:
as §1

A further test concerns MCF7. The test is described as follows: In vitro inhibitory activity against breast MCF-7 cancer cell line. To be noted: Homo sapiens. An outline of the steps: as §1
In a further test the test system is U-251. The test is described as follows: In vitro inhibitory activity against CNS U-251 cancer cell line. The following applies: Homo sapiens. An outline of the steps: as §1
A further test relates to DU-145. The test is described as follows: In vitro inhibitory activity against prostate DU-145 cancer cell line. The following applies: Homo sapiens. An outline of the steps:
as §1

A further test relates to ACHN. The test is described as follows: In vitro inhibitory activity against renal ACHN cancer cell line. The following applies: Homo sapiens. Summed up:
as §1

In a further test the test system is MDA-N. Nature of the test: In vitro inhibitory activity against breast MDA-N cancer cell line. The following applies: Homo sapiens. Summed up:
as §1

A further test deals with PC-3. Nature of the test: In vitro inhibitory activity against prostate PC-3 cancer cell line. To be noted: Homo sapiens. An outline of the steps: as §1

SMILES strings stand for the structures.

On to `CCn1c(C)nc2c1C(=O)c1ccccc1C2=O`, for which the 50% growth inhibitory concentration (GI50) – broadly, the concentration at which growth is held to half of that of the control – was 1.66 µM in the test with K562; 0.275 µM in test [1]; 4.9 µM with UACC-62; 1.66 µM in test [2]; 16.6 µM in the test on HL-60; 2.51 µM in the test with Malme-3M. The GI50 with SF-539 was 2.69 µM; with NCI-H522 it was 0.24 µM; with COLO 205, 0.355 µM; in the test with RXF 393, 27.5 µM; in the test on HCT-116, 1.23 µM; in the test with HOP-92 it was 1.62 µM. For the same compound, the GI50 with IGROV-1 was 2.04 µM; in the test with OVCAR-3 it was 0.0501 µM; with MCF7 it was 0.676 µM; in the test with U-251, 1.91 µM.

Take `CC/N=C1/C(=O)c2ccccc2C(O)=C1NC(=O)c1cc(OC)cc(OC)c1`: the GI50 with K562 is 0.49 µM; in the test on DU-145, 2.69 µM; with UACC-62, 0.355 µM; in the test on ACHN it was 0.977 µM; in the test on HL-60, 0.407 µM; in the test on Malme-3M it was 0.776 µM. Moreover, the GI50 with SF-539 was 1.91 µM; with NCI-H522 it was 0.372 µM; in the test with MDA-N, 0.12 µM; with COLO 205 it was 3.47 µM; in the test with PC-3, 0.38 µM; with RXF 393 it was 0.324 µM. Besides, the GI50 was 0.417 µM in the test on HCT-116; 1.12 µM with HOP-92; 1.55 µM with IGROV-1; 0.525 µM in the test on OVCAR-3; 0.372 µM in the test on MCF7; 0.525 µM with U-251.

In the case of `O=C(Cc1ccccc1F)NC1=C(Cl)C(=O)c2ccccc2C1=O`, the GI50 in the test on K562 is 0.295 µM; in test [1], 0.174 µM; in the test with UACC-62, 0.331 µM; with ACHN, 0.479 µM; in [2], 1.29 µM; in the test with HL-60 it was 0.282 µM. Moreover, the GI50 was 1.7 µM in the test with Malme-3M; 0.24 µM in the test with SF-539; 0.214 µM with NCI-H522; 1.91 µM in the test on COLO 205; 0.166 µM in the test on RXF 393; 0.427 µM in the test on HCT-116. For the same compound, the 50% growth inhibitory concentration (GI50) is 1.1 µM in the test with HOP-92, 0.676 µM in the test on IGROV-1, 0.933 µM in the test on OVCAR-3 and 0.331 µM in the test on U-251.

Source of the values: ChEMBL document CHEMBL1129540, “Synthesis and cytotoxicity of 1,2-disubstituted naphth[2,3-d]imidazole-4,9-diones and related compounds” (1996).
